Measured values taken from ChEMBL document CHEMBL4689842, “EUbOPEN Chemogenomics Library wave 1” (2021).

What was measured:
U2OS = experiment: Multiplex assay against U2OS; type: toxicity, cell-based; conditions: human
Procedure, shortened: (§1)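 Compound was added to live cells that had been stained at seeding with Hoechst33342, BioTracker Green Microtubule Cytoskeleton Dye, MitoTracker Red and Annexin V Alexa Fluor 680, and imaging followed on a CQ1 microscope at 37°C and 5% CO2. CellPathfinder machine-learning gating divided cells into Hoechst high-intensity objects or normal cells, normal cells into healthy, pyknosed or fragmented nuclei, and pyknosed cells into mitotic or apoptotic. Tubulin, mitochondrial-mass and membrane-permeability phenotypes are per cents of healthy-nucleus cells.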

HEK-293T = experiment: Multiplex assay against HEK293T; type: toxicity, cell-based; conditions: human; procedure, shortened: as §1
[1] = 12 h, 1 µM, compound concentration 1 uM, replicate 1
[2] = 12 h, 1 µM, compound concentration 1 uM, replicate 2
[3] = 12 h, 10 µM, compound concentration 10 uM, replicate 1
[4] = 12 h, 10 µM, compound concentration 10 uM, replicate 2
[5] = 24 h, 1 µM, compound concentration 1 uM, replicate 1
[6] = 24 h, 1 µM, compound concentration 1 uM, replicate 2
[7] = 24 h, 10 µM, compound concentration 10 uM, replicate 1
[8] = 24 h, 10 µM, compound concentration 10 uM, replicate 2
[9] = 48 h, 1 µM, compound concentration 1 uM, replicate 1
[10] = 48 h, 1 µM, compound concentration 1 uM, replicate 2
[11] = 48 h, 10 µM, compound concentration 10 uM, replicate 1
[12] = 48 h, 10 µM, compound concentration 10 uM, replicate 2

## CC(C)C[C@H](NC(=O)[C@H](Cc1ccccc1)NC(=O)CNC(=O)CNC(=O)[C@@H](N)Cc1ccc(O)cc1)C(=O)O [ENKEPHALIN]
U2OS; [1]
  Population Healthy Nuclei (%): 77%
  Population Pyknosed Nuclei (%): 10%
  Population Tubulin-Different-Phenotype (%): 9%
  Total Cell Count: 216
U2OS; [2]
  Population Healthy Nuclei (%): 82%
  Population Pyknosed Nuclei (%): 5%
  Population Tubulin-Different-Phenotype (%): 34%
  Total Cell Count: 70
U2OS; [3]
  Population Healthy Nuclei (%): 78%
  Population Pyknosed Nuclei (%): 11%
  Population Tubulin-Different-Phenotype (%): 9%
  Total Cell Count: 148
U2OS; [4]
  Population Healthy Nuclei (%): 86%
  Population Tubulin-Different-Phenotype (%): 11%
  Total Cell Count: 62
U2OS; [5]
  Population Healthy Nuclei (%): 82%
  Population Pyknosed Nuclei (%): 9%
  Population Tubulin-Different-Phenotype (%): 9%
  Total Cell Count: 218
U2OS; [6]
  Population Healthy Nuclei (%): 84%
  Population Pyknosed Nuclei (%): 5%
  Population Tubulin-Different-Phenotype (%): 31%
  Total Cell Count: 68
U2OS; [7]
  Population Healthy Nuclei (%): 80%
  Population Pyknosed Nuclei (%): 10%
  Total Cell Count: 174
U2OS; [8]
  Population Healthy Nuclei (%): 86%
  Population Pyknosed Nuclei (%): 7%
  Population Tubulin-Different-Phenotype (%): 15%
  Total Cell Count: 86
U2OS; [9]
  Population Healthy Nuclei (%): 87%
  Population Pyknosed Nuclei (%): 7%
  Total Cell Count: 229
U2OS; [10]
  Population Healthy Nuclei (%): 92%
  Population Tubulin-Different-Phenotype (%): 31%
  Total Cell Count: 80
U2OS; [11]
  Population Healthy Nuclei (%): 84%
  Population Pyknosed Nuclei (%): 8%
  Population Tubulin-Different-Phenotype (%): 5%
  Total Cell Count: 251
U2OS; [12]
  Population Healthy Nuclei (%): 85%
  Population Pyknosed Nuclei (%): 6%
  Population Tubulin-Different-Phenotype (%): 15%
  Total Cell Count: 131
HEK-293T; [1]
  Population Apoptotic (%): 45%
  Population Healthy Nuclei (%): 23%
  Population Mitochondria Different-Phenotype (%): 76%
  Population Mitotic Cells (%): 54%
  Population Pyknosed Nuclei (%): 60%
  Total Cell Count: 175
HEK-293T; [2]
  Population Apoptotic (%): 9%
  Population Healthy Nuclei (%): 50%
  Population Mitotic Cells (%): 90%
  Population Pyknosed Nuclei (%): 43%
  Total Cell Count: 229
HEK-293T; [3]
  Population Apoptotic (%): 40%
  Population Healthy Nuclei (%): 32%
  Population Mitochondria Different-Phenotype (%): 84%
  Population Mitotic Cells (%): 60%
  Population Pyknosed Nuclei (%): 57%
  Total Cell Count: 230
HEK-293T; [4]
  Population Apoptotic (%): 9%
  Population Healthy Nuclei (%): 45%
  Population Mitotic Cells (%): 90%
  Population Pyknosed Nuclei (%): 50%
  Total Cell Count: 271
HEK-293T; [5]
  Population Healthy Nuclei (%): 21%
  Population Mitochondria Different-Phenotype (%): 41%
  Population Normal (%): 80%
  Population Pyknosed Nuclei (%): 60%
  Total Cell Count: 175
HEK-293T; [6]
  Population Apoptotic (%): 10%
  Population Healthy Nuclei (%): 66%
  Population Mitotic Cells (%): 89%
  Population Pyknosed Nuclei (%): 28%
  Total Cell Count: 294
HEK-293T; [7]
  Population Healthy Nuclei (%): 45%
  Population Hoechst High Intensity Objects (%): 14%
  Population Mitotic Cells (%): 51%
  Population Normal (%): 85%
  Population Pyknosed Nuclei (%): 45%
  Total Cell Count: 250
HEK-293T; [8]
  Population Apoptotic (%): 7%
  Population Healthy Nuclei (%): 71%
  Population Mitotic Cells (%): 92%
  Population Pyknosed Nuclei (%): 23%
  Total Cell Count: 374
